Assay results taken from ChEMBL document CHEMBL4715736, “Identification of anticancer agents based on the thieno[2,3-b]pyridine and 1H-pyrazole molecular scaffolds” (2016).

Key:
Format in all cases: functional
[1] = test system: HT-29; test: Growth inhibition of human HT-29 cells incubated for 48 hrs by sulforhodamine B assay
Method in brief: (§1)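 NCI60 panel at the NCI Developmental Therapeutics Program. Only compounds active in the 10 µM screen went to dose-response testing. GI50, the concentration giving 50% of maximal inhibition of proliferation, and TGI, the concentration giving total growth inhibition, were derived from the dose-response curves.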

[2] = test system: RPMI-8226; test: Growth inhibition of human RPMI-8226 cells assessed as cell growth at 1 uM incubated for 48 hrs by sulforhodamine B assay relative to control; conditions: read-out: Activity
[3] = test system: BT-549; test: Growth inhibition of human BT-549 cells assessed as cell growth at 0.1 uM incubated for 48 hrs by sulforhodamine B assay relative to control; conditions: read-out: Activity
[4] = test system: MOLT-4; test: Growth inhibition of human MOLT-4 cells incubated for 48 hrs by sulforhodamine B assay; method in brief: as §1
[5] = test system: SW-620; test: Growth inhibition of human SW-620 cells assessed as cell growth at 0.1 uM incubated for 48 hrs by sulforhodamine B assay relative to control; conditions: read-out: Activity
[6] = test system: NCI-H460; test: Growth inhibition of human NCI-H460 cells assessed as cell growth at 100 uM incubated for 48 hrs by sulforhodamine B assay relative to control; conditions: read-out: Activity
[7] = test system: 786-0; test: Growth inhibition of human 786-0 cells assessed as cell growth at 0.01 uM incubated for 48 hrs by sulforhodamine B assay relative to control; conditions: read-out: Activity
Method in brief: (§2)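 NCI Developmental Therapeutics Program NCI60 panel. Compounds that were active in the 10 µM one-dose screen went on to dose–response testing. Growth at each concentration is expressed relative to untreated control (100%). GI50 (concentration giving 50% of maximal inhibition of proliferation) and TGI (concentration giving total growth inhibition) were derived from the curves.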

[8] = test system: CAKI-1; test: Growth inhibition of human CAKI-1 cells assessed as cell growth at 100 uM incubated for 48 hrs by sulforhodamine B assay relative to control; conditions: read-out: Activity; method in brief: as §2
[9] = test system: OVCAR-8; test: Growth inhibition of human OVCAR-8 cells assessed as cell growth at 1 uM incubated for 48 hrs by sulforhodamine B assay relative to control; conditions: read-out: Activity
[10] = test system: HOP-62; test: Growth inhibition of human HOP-62 cells assessed as cell growth at 100 uM incubated for 48 hrs by sulforhodamine B assay relative to control; conditions: read-out: Activity
[11] = test system: SR; test: Growth inhibition of human SR cells assessed as cell growth at 0.01 uM incubated for 48 hrs by sulforhodamine B assay relative to control; conditions: read-out: Activity
[12] = test system: A498; test: Growth inhibition of human A498 cells assessed as cell growth at 100 uM incubated for 48 hrs by sulforhodamine B assay relative to control; conditions: read-out: Activity; method in brief: as §2
[13] = test system: 786-0; test: Growth inhibition of human 786-0 cells assessed as cell growth at 100 uM incubated for 48 hrs by sulforhodamine B assay relative to control; conditions: read-out: Activity
[14] = test system: IGROV-1; test: Growth inhibition of human IGROV-1 cells assessed as cell growth at 0.1 uM incubated for 48 hrs by sulforhodamine B assay relative to control; conditions: read-out: Activity
[15] = test system: LOX IMVI; test: Growth inhibition of human LOX IMVI cells assessed as cell growth at 1 uM incubated for 48 hrs by sulforhodamine B assay relative to control; conditions: read-out: Activity
[16] = test system: OVCAR-8; test: Growth inhibition of human OVCAR-8 cells assessed as cell growth at 0.01 uM incubated for 48 hrs by sulforhodamine B assay relative to control; conditions: read-out: Activity
[17] = test system: 786-0; test: Growth inhibition of human 786-0 cells incubated for 48 hrs by sulforhodamine B assay; method in brief: as §2
[18] = test system: A498; test: Growth inhibition of human A498 cells assessed as cell growth at 0.1 uM incubated for 48 hrs by sulforhodamine B assay relative to control; conditions: read-out: Activity; method in brief: as §2
[19] = test system: MDA-MB-468; test: Growth inhibition of human MDA-MB-468 cells assessed as cell growth at 0.1 uM incubated for 48 hrs by sulforhodamine B assay relative to control; conditions: read-out: Activity
[20] = test system: NCI/ADR-RES; test: Growth inhibition of human NCI/ADR-RES cells assessed as cell growth at 0.01 uM incubated for 48 hrs by sulforhodamine B assay relative to control; conditions: read-out: Activity
[21] = test system: NCI-H226; test: Growth inhibition of human NCI-H226 cells assessed as cell growth at 0.01 uM incubated for 48 hrs by sulforhodamine B assay relative to control; conditions: read-out: Activity
[22] = test system: RXF 393; test: Growth inhibition of human RXF 393 cells assessed as cell growth at 0.1 uM incubated for 48 hrs by sulforhodamine B assay relative to control; conditions: read-out: Activity
[23] = test system: MCF7; test: Growth inhibition of human MCF7 cells assessed as cell growth at 0.1 uM incubated for 48 hrs by sulforhodamine B assay relative to control; conditions: read-out: Activity
[24] = test system: PC-3; test: Growth inhibition of human PC-3 cells assessed as cell growth at 0.01 uM incubated for 48 hrs by sulforhodamine B assay relative to control; conditions: read-out: Activity
[25] = test system: NCI-H322M; test: Growth inhibition of human NCI-H322M cells assessed as cell growth at 0.01 uM incubated for 48 hrs by sulforhodamine B assay relative to control; conditions: read-out: Activity
[26] = test system: COLO 205; test: Growth inhibition of human COLO 205 cells assessed as cell growth at 0.01 uM incubated for 48 hrs by sulforhodamine B assay relative to control; conditions: read-out: Activity; method in brief: as §2
[27] = test system: SNB-19; test: Growth inhibition of human SNB-19 cells incubated for 48 hrs by sulforhodamine B assay
Method in brief: (§3)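 NCI DTP 60-line human tumour panel. Dose-response curves were run only for ligands active in the initial 10 µM screen. GI50 (concentration giving 50% of maximal inhibition of proliferation) and TGI (concentration giving total growth inhibition) were derived from these curves.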

[28] = test system: OVCAR-4; test: Growth inhibition of human OVCAR-4 cells assessed as cell growth at 0.01 uM incubated for 48 hrs by sulforhodamine B assay relative to control; conditions: read-out: Activity
[29] = test system: SF-268; test: Growth inhibition of human SF-268 cells assessed as cell growth at 100 uM incubated for 48 hrs by sulforhodamine B assay relative to control; conditions: read-out: Activity
[30] = test system: UACC-257; test: Growth inhibition of human UACC-257 cells incubated for 48 hrs by sulforhodamine B assay; method in brief: as §3
[31] = test system: RPMI-8226; test: Growth inhibition of human RPMI-8226 cells assessed as cell growth at 0.1 uM incubated for 48 hrs by sulforhodamine B assay relative to control; conditions: read-out: Activity
[32] = test system: K562; test: Growth inhibition of human K562 cells assessed as cell growth at 100 uM incubated for 48 hrs by sulforhodamine B assay relative to control; conditions: read-out: Activity
[33] = test system: NCI-H226; test: Growth inhibition of human NCI-H226 cells assessed as cell growth at 0.1 uM incubated for 48 hrs by sulforhodamine B assay relative to control; conditions: read-out: Activity
[34] = test system: RPMI-8226; test: Growth inhibition of human RPMI-8226 cells incubated for 48 hrs by sulforhodamine B assay; method in brief: as §3
[35] = test system: MOLT-4; test: Growth inhibition of human MOLT-4 cells assessed as cell growth at 100 uM incubated for 48 hrs by sulforhodamine B assay relative to control; conditions: read-out: Activity
[36] = read-out: LC50 (the source's name)

Compound: CN1CCc2nc3sc(C(N)=O)c(N)c3c(-c3cccs3)c2C1
- GI50 [1]: 3.11 µM
- LC50 [1]: > 100 µM
- TGI [1]: 70.9 µM
- growth at 1 µM [2]: 119%
- growth at 0.1 µM [3]: 114%
- GI50 [4]: 2.89 µM
- TGI [4]: 48.4 µM
- CC50 [4, 36]: > 100 µM
- growth at 0.1 µM [5]: 110%
- growth at 100 µM [6]: 2%
- growth at 0.01 µM [7]: 95%
- growth at 100 µM [8]: 7%
- growth at 1 µM [9]: 82%
- growth at 100 µM [10]: 2%
- growth at 0.01 µM [11]: 97%
- growth at 100 µM [12]: -23%
- growth at 100 µM [13]: 15%
- growth at 0.1 µM [14]: 116%
- growth at 1 µM [15]: 56%
- growth at 0.01 µM [16]: 106%
- GI50 [17]: 4.41 µM
- TGI [17]: > 100 µM
- CC50 [17, 36]: > 100 µM
- growth at 0.1 µM [18]: 111%
- growth at 0.1 µM [19]: 82%
- growth at 0.01 µM [20]: 100%
- growth at 0.01 µM [21]: 93%
- growth at 0.1 µM [22]: 85%
- growth at 0.1 µM [23]: 107%
- growth at 0.01 µM [24]: 105%
- growth at 0.01 µM [25]: 96%
- growth at 0.01 µM [26]: 105%
- GI50 [27]: 4.34 µM
- LC50 [27]: > 100 µM
- TGI [27]: > 100 µM
- growth at 0.01 µM [28]: 110%
- growth at 100 µM [29]: 2%
- GI50 [30]: 4 µM
- LC50 (concentration killing 50% of cells) [30]: > 100 µM
- TGI [30]: > 100 µM
- growth at 0.1 µM [31]: 121%
- growth at 100 µM [32]: 2%
- growth at 0.1 µM [33]: 89%
- GI50 [34]: 4.41 µM
- LC50 [34]: > 100 µM
- TGI [34]: > 100 µM
- growth at 100 µM [35]: -4%
